Source: ChEMBL document CHEMBL4028901, “Novel Antitubercular 6-Dialkylaminopyrimidine Carboxamides from Phenotypic Whole-Cell High Throughput Screening of a SoftFocus Library: Structure-Activity Relationship and Target Identification Studies” (J Med Chem, 2017)
Values after ≈ are worked out from the molar mass of the structure shown.

Assays:
[1] = tested on: Mycobacterium tuberculosis; assay: Antibacterial activity against Mycobacterium tuberculosis H37RvMA grown in 7H9/ADC medium measured 7 to 14 days post inoculation by broth microdilution method; type: functional
[2] = tested on: Mycobacterium tuberculosis; assay: Antibacterial activity against Mycobacterium tuberculosis H37RvMA grown in GAST/Fe medium measured 7 to 14 days post inoculation by broth microdilution method; type: functional
How it was run: (§1)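 H37RvMa grown to OD600 0.6–0.7, diluted 1:100 in GAST/Fe. Compounds two-fold serially diluted from a top concentration of 640 μM, in duplicate. Incubated at 37 °C with humidification.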

Vero = assay: Cytotoxicity against African green monkey Vero cells assessed as reduction in cell viability by MTT assay; type: cell-based; conditions: Chlorocebus sabaeus
How it was run: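 MTT assay in Vero cells, samples in triplicate on one occasion. Stocks at 20 mg/mL in DMSO, diluted in complete medium as 10-fold serial dilutions over 6 concentrations. Emetine used as reference. IC50 derived by non-linear dose-response curve fitting.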

[3] = Kinetic solubility of the compound in fasted-state simulated intestinal fluid at 10 to 220 uM at pH 6.5 after 2 hrs by shake flask method; type: physicochemical; conditions: read-out: Kinetic_solubility
How it was run: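 Miniaturised shake flask. 10 mM DMSO stocks spiked 1:50 into duplicate FaSSIF (pH 6.5), 2% final DMSO. Shaken 2 h at 25 °C, filtered, analysed by HPLC-DAD against calibration standards (10–220 μM).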

[4] = Lipophilicity, log P of the compound at 100 uM at pH 7.4 after 3 hrs by shake-flask method; type: physicochemical; conditions: buffer
How it was run: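 Shake-flask method run in triplicate. A 10 mM stock was spiked into a 1:1 mixture of phosphate buffer (pH 7.4) and n-octanol, then shaken at 1500 rpm on an orbital shaker for 3 h at room temperature.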

[5] = Kinetic solubility of the compound in pH 7.4 solution at 10 to 220 uM after 2 hrs by shake flask method; type: physicochemical; conditions: buffer, pH 7.4, 2 h, 220 µM
[6] = tested on: Mycobacterium tuberculosis; assay: Antibacterial activity against Mycobacterium tuberculosis […] SAWC1125 grown in middlebrook 7H9 medium measured on day 7 and 14 by MABA assay; type: functional; conditions: 168 h
How it was run: (§2)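 Clinical M. tuberculosis strains tested by broth microdilution in 7H9 medium. On days 7 and 14, Alamar Blue added and plates reincubated 24 h at 37 °C. Colour read by eye (blue means no growth, pink means growth). MIC90 is the lowest concentration with no colour change.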

[7] = tested on: Mycobacterium tuberculosis; assay: Antibacterial activity against Mycobacterium tuberculosis […] SAWC3933 grown in middlebrook 7H9 medium measured on day 7 and 14 by MABA assay; type: functional; conditions: 168 h; how it was run: as §2
[8] = tested on: Mycobacterium tuberculosis; assay: Antibacterial activity against Mycobacterium tuberculosis […] SAWC3385 grown in middlebrook 7H9 medium measured on day 7 and 14 by MABA assay; type: functional; conditions: 168 h; how it was run: as §2
[9] = tested on: Mycobacterium tuberculosis; assay: Antibacterial activity against Mycobacterium tuberculosis […] SAWC3200 grown in middlebrook 7H9 medium measured on day 7 and 14 by MABA assay; type: functional; conditions: 168 h; how it was run: as §2
[10] = tested on: Mycobacterium tuberculosis; assay: Antibacterial activity against Mycobacterium tuberculosis […] SAWC3388 grown in middlebrook 7H9 medium measured on day 7 and 14 by MABA assay; type: functional; conditions: 168 h; how it was run: as §2
[11] = tested on: Mycobacterium tuberculosis; assay: Antibacterial activity against Mycobacterium tuberculosis […] SAWC3906 grown in middlebrook 7H9 medium measured on day 7 and 14 by MABA assay; type: functional; conditions: 168 h; how it was run: as §2
Liver [12] = assay: Metabolic stability in rat liver microsomes assessed as compound remaining at 0.1 uM after 30 mins by LC-MS/MS analysis; type: ADME, microsome; conditions: 0.5 h
How it was run: (§3)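 Compound at 0.1 μM incubated in duplicate with mouse, rat or pooled human liver microsomes (0.4 mg/mL) at 37 °C. Run with and without 1 mM NADPH, sampled at predetermined time points.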

Plasma = assay: Fraction unbound in human plasma at 5 uM pre-incubated for 1 hr by ultra-centrifugation and LC-MS/MS method; type: ADME, cell-free
How it was run: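 Pooled human plasma spiked to 5 μM and pre-incubated 1 h at 37 °C. Duplicate aliquots ultracentrifuged 4 h at 37 °C; an unspun aliquot served as the total sample. Analyte measured by LC-MS/MS.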

Liver [13] = assay: Metabolic stability in human liver microsomes assessed as compound remaining at 0.1 uM after 30 mins by LC-MS/MS analysis; type: ADME, microsome; conditions: 0.5 h; how it was run: as §3
Liver [14] = assay: Metabolic stability in mouse liver microsomes assessed as compound remaining at 0.1 uM after 30 mins by LC-MS/MS analysis; type: ADME, microsome; conditions: 0.5 h; how it was run: as §3
Mus musculus [15] = assay: Apparent elimination half life in C57/BL6 mouse at 20 mg/kg, po measured up to 24 hrs post dose by LC-MS/MS analysis; type: ADME, organism-based; conditions: in vivo
How it was run: (§4)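 Male mice, 3 per route, not fasted, free access to water. Oral dose given as aqueous suspension in 0.5% (w/v) hydroxypropyl methylcellulose with 0.4% (v/v) Tween 80. Blood drawn into heparinised tubes at 0.5, 1, 3, 5, 8, 12 and 24 h, kept below -15 °C, protein-precipitated with ice-cold acetonitrile. Quantified by LC-MS/MS against standards made in drug-free mouse blood.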

Mus musculus [16] = assay: Cmax in C57/BL6 mouse at 20 mg/kg, po measured up to 24 hrs post dose by LC-MS/MS analysis; type: ADME, organism-based; parameters: dose 20 mg/kg, route oral; conditions: in vivo; how it was run: as §4
Mus musculus [17] = assay: Tmax in C57/BL6 mouse at 20 mg/kg, po measured up to 24 hrs post dose by LC-MS/MS analysis; type: ADME, organism-based; conditions: in vivo; how it was run: as §4
Mus musculus [18] = assay: AUC (0 to infinity) in C57/BL6 mouse at 20 mg/kg, po measured up to 24 hrs post dose by LC-MS/MS analysis; type: ADME, organism-based; parameters: dose 20 mg/kg, route oral, time infinity; conditions: in vivo; how it was run: as §4
Mus musculus [19] = assay: Oral bioavailability in C57/BL6 mouse at 20 mg/kg measured up to 24 hrs post dose by LC-MS/MS analysis; type: ADME, organism-based; conditions: in vivo; how it was run: as §4
Mus musculus [20] = assay: Apparent elimination half life in C57/BL6 mouse at 5 mg/kg, iv measured up to 24 hrs post dose by LC-MS/MS analysis; type: ADME, organism-based; conditions: in vivo
How it was run: (§5)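 Male mice, 3 animals, not fasted, given an IV bolus in 10% DMSO, 50% propylene glycol/ethanol (4:1) and 40% polyethylene glycol or water. Blood sampled into heparinised tubes at 0.17, 0.5, 1, 3, 5, 8, 12 and 24 h, stored frozen, precipitated with ice-cold acetonitrile. Measured by LC-MS/MS with internal standards against blood-matrix calibration standards.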

Mus musculus [21] = assay: Volume of distribution in C57/BL6 mouse at 5 mg/kg, iv measured up to 24 hrs post dose by LC-MS/MS analysis; type: ADME, organism-based; conditions: in vivo; how it was run: as §5
Mus musculus [22] = assay: AUC (0 to infinity) in C57/BL6 mouse at 5 mg/kg, iv measured up to 24 hrs post dose by LC-MS/MS analysis; type: ADME, organism-based; parameters: dose 5 mg/kg, route intravenous, time infinity; conditions: in vivo; how it was run: as §5
[23] = tested on: Mycobacterium tuberculosis; assay: Antibacterial activity against wild type Mycobacterium tuberculosis H37Rv grown in GAST/Fe medium measured on day 14 post inoculation by broth microdilution method; type: functional; conditions: 336 h; how it was run: as §1
[24] = tested on: Mycobacterium tuberculosis; assay: Antibacterial activity against Mycobacterium tuberculosis H37Rv grown in middlebrook 7H9 medium measured on day 7 and 14 by MABA assay; type: functional; conditions: 168 h
Liver [25] = assay: Drug metabolism in BALB mouse liver microsomes assessed as cleavage of amide bound on RHS at 10 uM after 1 hr by LC-MS/MS analysis; type: ADME, microsome
How it was run: (§6)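 Incubation at 37 °C for 1 h with shaking in 100 mM phosphate buffer pH 7.4, 1 mg/ml microsomes, 5 mM MgCl2 and 1 mM NADPH. Ice-cold acetonitrile precipitation, filtration, then LC-MS/MS. Controls: unincubated sample, and samples lacking NADPH or lacking microsomes; propranolol 10 μM as positive control. Metabolites found by comparing T60 with T0 and no-NADPH chromatograms, with product ion spectra of [M+H]+ compared against parent and synthetic standards where available.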

Liver [26] = assay: Drug metabolism in BALB mouse liver microsomes assessed as N-demethylation on LHS at 10 uM after 1 hr by LC-MS/MS analysis; type: ADME, microsome; how it was run: as §6
[27] = tested on: Mycobacterium tuberculosis; assay: Antibacterial activity against cytochrome bd oxidase knockout GFP-fused Mycobacterium tuberculosis H37RvMA grown in GAST/Fe medium measured on day 7 and day 14 post inoculation by fluorescence plate reader assay; type: functional
[28] = tested on: Mycobacterium tuberculosis; assay: Antibacterial activity against cytochrome bd oxidase knockout GFP-fused Mycobacterium tuberculosis H37RvMA grown in 7H9/GLU/ADC medium measured on day 7 and day 14 post inoculation by fluorescence plate reader assay; type: functional; conditions: Mycobacterium tuberculosis, H37RvMA; read-out: MIC99

| Compound | MIC99 [1] | MIC99 [2] | IC50 (Vero) | solubility kinetic at 2 h [3] | logD at 3 h, 100 µM [4] | Kinetic_solubility [5] | MIC90 [6] | MIC90 [7] | MIC90 [8] | MIC90 [9] | MIC90 [10] | MIC90 [11] | Stability (Liver [12]) | Fu (Plasma) | Stability (Liver [13]) | Stability (Liver [14]) | betat1/2(app) (Mus musculus [15]) | Cmax (Mus musculus [16]) | Tmax (Mus musculus [17]) | AUC (Mus musculus [18]) | other results |
| --- | --- | --- | --- | --- | --- | --- | --- | --- | --- | --- | --- | --- | --- | --- | --- | --- | --- | --- | --- | --- | --- |
| CN(Cc1ccc(C(F)(F)F)nc1)c1cc(C(=O)Nc2nncs2)ncn1 | 50 µM (≈ 19.8 µg/mL) | 5 µM (≈ 1.98 µg/mL) | 28 µM | 195 µM (≈ 77.1 µg/mL) | 1.4 | 191 µM | 2.5 µM (≈ 0.988 µg/mL) | 10 to 20 µM (≈ 3.95 to 7.91 µg/mL) | 10 µM (≈ 3.95 µg/mL) | 2.5 to 5 µM (≈ 0.988 to 1.98 µg/mL) | 10 µM (≈ 3.95 µg/mL) | 2.5 to 5 µM (≈ 0.988 to 1.98 µg/mL) | 88% | 0.32% | 100% | 78% | 3 h | 10800 nM | 1 h | 5614 µM·min | F (Mus musculus [19]): 67%; betat1/2(app) (Mus musculus [20]): 3 h; Vd (Mus musculus [21]): 1.7 L/kg; AUC (Mus musculus [22]): 2106 µM·min |
| CC(C)Oc1ccc(NC(=O)c2cc(N(C)Cc3ccc(F)cc3)ncn2)cc1 | 5 µM (≈ 1.97 µg/mL) | 1.2 µM (≈ 0.473 µg/mL) | 254 µM | < 5 µM | 5 |  | 2.5 µM (≈ 0.986 µg/mL) | 2.5 µM (≈ 0.986 µg/mL) | 0.31 µM (≈ 0.122 µg/mL) | < 0.08 µM | 0.31 µM (≈ 0.122 µg/mL) | 0.31 µM (≈ 0.122 µg/mL) | 43% | 0.04% | 64% | 37% |  |  |  |  | MIC99 [23]: 1.25 to 5 µM (≈ 0.493 to 1.97 µg/mL); MIC90 [24]: 1.25 µM (≈ 0.493 µg/mL) |
| CN(Cc1ccc(C(F)(F)F)cc1)c1cc(C(=O)Nc2ccccc2)ncn1 | 5 µM (≈ 1.93 µg/mL) | 5 µM (≈ 1.93 µg/mL) | 258 µM | 5 µM (≈ 1.93 µg/mL) | 5 | < 5 µM |  |  |  |  |  |  | 87% | 0.11% | 55% | 60% | 8.7 h | 2200 nM | 1 h | 1334 µM·min | F (Mus musculus [19]): 28%; betat1/2(app) (Mus musculus [20]): 4.6 h; Vd (Mus musculus [21]): 4.3 L/kg; AUC (Mus musculus [22]): 1224 µM·min; Drug metabolism (Liver [25]): Metabolite_Detected; Drug metabolism (Liver [26]): Metabolite_Detected |
| CN(Cc1cccnc1)c1cc(C(=O)Nc2ccccc2)ncn1 |  |  |  |  |  | 150 µM |  |  |  |  |  |  |  |  |  |  |  |  |  |  | MIC99 [27]: 37 µM (≈ 11.8 µg/mL); MIC99 [28]: 48 µM (≈ 15.3 µg/mL) |
| CN(Cc1ccc(F)cc1)c1cc(C(=O)Nc2nncs2)ncn1 | 12.5 µM (≈ 4.3 µg/mL) | 4.7 µM (≈ 1.62 µg/mL) | 21.9 µM | < 5 µM | 2 | 128 µM | < 0.08 µM | 0.625 µM (≈ 0.215 µg/mL) | < 0.08 µM | < 0.08 µM | 0.15 µM (≈ 0.0517 µg/mL) | < 0.08 µM | 65% | 0.01% | 67% | 74% | 4.4 h | 2580 nM | 1 h | 1022 µM·min | MIC99 [23]: 5 µM (≈ 1.72 µg/mL); MIC90 [24]: 2.5 µM (≈ 0.861 µg/mL); F (Mus musculus [19]): 19%; betat1/2(app) (Mus musculus [20]): 5.1 h; Vd (Mus musculus [21]): 4.8 L/kg; AUC (Mus musculus [22]): 1329 µM·min; Drug metabolism (Liver [25]): Metabolite_Detected; Drug metabolism (Liver [26]): Metabolite_Detected |
